The source made the active and inactive calls. No cut-off for these calls is given here.
Columns and labels:
[1] = (§1) Prodrug conversion in Schistosoma mansoni adult worms assessed as 3-(3,5-dimethylisoxazol-4-yl)-5-(hydroxy(phenyl)methyl)phenol metabolite formation at 20 uM incubated for 24 hrs followed by compound washout thrice and subsequent addition of fresh medium without compound by LC-MS analysis; assay type: ADME
Schistosoma mansoni [2] = assay: Antiparasitic activity against Schistosoma mansoni assessed as inhibition of miracidia to sporocyst transformation at 0.5 to 25 uM incubated for 48 hrs by enumeration method; assay type: functional, organism-based; settings: dose 0.5-25 µM
Outline: (§2)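 Miracidia hatched from eggs, washed in Chernin's balanced salt solution, 15–25 per well. Exposed to 0.5, 2.0, 5.0, 10 and 25 μM final in 1% DMSO, 48 h at 26 °C in the dark. Dead, partially and fully transformed parasites counted as % of population. Three independent experiments, two technical replicates each; CBSS/1% DMSO negative control.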

Schistosoma mansoni [3] = assay: Antiparasitic activity against Schistosoma mansoni assessed as effect on schistosomula phenotype at 10 to 20 uM incubated for 72 hrs by high content imaging analysis; assay type: functional, organism-based; settings: dose 10-20 µM
Outline: (§3)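 Schistosomula from mechanically transformed cercariae, 120/well, dosed from 10 mM DMSO stock at 20 and 10 μM final in duplicate (0.625% DMSO), ≥4 independent screens (Z′ >0.35). Auranofin 10 μM positive and DMSO negative controls. Phenotype and motility read by high content imaging after 72 h.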

Schistosoma mansoni [4] = assay: Antiparasitic activity against Schistosoma mansoni adult worms assessed as lethality at 20 uM incubated for 72 hrs; assay type: functional, organism-based
Schistosoma mansoni [5] = assay: Binding affinity to Schistosoma mansoni BRD3 BD 2 by ITC analysis
Schistosoma mansoni [6] = assay: Antiparasitic activity against Schistosoma mansoni assessed as effect on schistosomula motility at 10 to 20 uM incubated for 72 hrs by high content imaging analysis; assay type: functional, organism-based; settings: dose 10-20 µM; outline: as §3
[7] = Binding affinity to Schistosoma mansoni BRD3 BD 2 assessed as dissociation constant by ITC analysis
Schistosoma mansoni [8] = assay: Antiparasitic activity against Schistosoma mansoni assessed as effect on schistosomula motility incubated for 72 hrs by high content imaging analysis; assay type: functional, organism-based; outline: as §3
Schistosoma mansoni [9] = assay: Antiparasitic activity against Schistosoma mansoni assessed as effect on schistosomula phenotype incubated for 72 hrs by high content imaging analysis; assay type: functional, organism-based; outline: as §3
Schistosoma mansoni [10] = assay: Binding affinity to Schistosoma mansoni BRD3 BD 2 assessed as thermal stability at 50 uM by DSF analysis
Outline: (§4)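 Differential scanning fluorimetry on recombinant SmBRD3(1,2) tandem construct or SmBRD3(2) single domain, compounds at 50 μM; ΔTm as mean of n = 3 with SD.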

Schistosoma mansoni [11] = assay: Binding affinity to Schistosoma mansoni BRD3 BD 1 and 2 assessed as thermal stability at 50 uM by DSF analysis; outline: as §4
[12] = Binding affinity to Schistosoma mansoni BRD3 BD 1 and 2 assessed as dissociation constant by ITC analysis
Schistosoma mansoni [13] = assay: Binding affinity to Schistosoma mansoni BRD3 BD 1 assessed as thermal stability at 50 uM by DSF analysis
Schistosoma mansoni [14] = assay: Antiparasitic activity against Schistosoma mansoni assessed as inhibition of miracidia to sporocyst transformation incubated for 48 hrs by enumeration method; assay type: functional, organism-based; settings: dose 0.5-25 µM; outline: as §2
[15] = Prodrug conversion in Schistosoma mansoni adult worms assessed as ester hydrolysis in media at 20 uM incubated for 24 hrs followed by compound washout thrice and subsequent addition of fresh medium without compound by LC-MS analysis; assay type: ADME
[16] = as §1, with “4-{(2S,4R)-1-acetyl-2-methyl-4-[(quinolin-6-yl)amino]-1,2,3,4-tetrahydroquinolin-6-yl}benzoic acid” for “3-(3,5-dimethylisoxazol-4-yl)-5-(hydroxy(phenyl)methyl)phenol”; assay type: ADME
Outline: (§5)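 Adult worms exposed to 20 μM compound for 24 h, medium exchanged three times, worms then lysed; parent and acid levels in lysate quantified by LCMS.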

[17] = Drug uptake in Schistosoma mansoni adult worms at 20 uM incubated for 24 hrs followed by compound washout thrice and subsequent addition of fresh medium without compound by LC-MS analysis; assay type: ADME; outline: as §5
Schistosoma mansoni [18] = assay: Antiparasitic activity against Schistosoma mansoni adult worms assessed as reduction in worm pairing at 20 uM incubated for 72 hrs by imaging analysis; assay type: functional, organism-based
Outline: (§6)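 Adult worm pairs perfused from TO mice infected percutaneously 7 weeks earlier with 180 cercariae; 1 pair/well in duplicate, dosed at 20 μM in 0.2% DMSO for 72 h. Motility scored by digital image processing (WormassayGP2); in vitro laid eggs counted and pairing noted. DMSO negative and praziquantel positive controls; n = 2 independent screens, 2 technical replicates each.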

Schistosoma mansoni [19] = assay: Antiparasitic activity against Schistosoma mansoni adult worms assessed as reduction in oviposition at 20 uM incubated for 72 hrs by imaging analysis; assay type: functional, organism-based; outline: as §6
Schistosoma mansoni [20] = assay: Antiparasitic activity against Schistosoma mansoni adult worms assessed as effect on worm motility at 20 uM incubated for 72 hrs by imaging analysis; assay type: functional, organism-based; outline: as §6

CC(=O)Oc1cc(-c2c(C)noc2C)cc(C(O)c2ccccc2)c1 (centres undefined)
Drug metabolism [1]: Metabolite_Detected
inhibition (Schistosoma mansoni [2]): inactive
Activity (Schistosoma mansoni [3]): Active
Activity (Schistosoma mansoni [4]): inactive
Activity (Schistosoma mansoni [5]): inactive
Activity (Schistosoma mansoni [6]): Active

Cc1noc(C)c1-c1cc(O)cc(C(O)c2cccnc2)c1 (centres undefined)
Activity (Schistosoma mansoni [4]): inactive
Activity (Schistosoma mansoni [5]): inactive

CC(=O)N1c2ccc(-c3ccc(C(=O)O)cc3)cc2[C@H](Nc2ccc3ccsc3c2)C[C@@H]1C
pKd [7]: 6.2
Activity (Schistosoma mansoni [4]): inactive

O=C(C1CCCCC1)N1CC(=O)N2CCc3ccccc3C2C1 (centres undefined)
Activity (Schistosoma mansoni [4]): inactive

CCOC(=O)c1ccc(-c2ccc3c(c2)[C@H](Nc2ccc4ncsc4c2)C[C@H](C)N3C(C)=O)cc1
Kd [7]: 1.18 µM
Activity (Schistosoma mansoni [4]): inactive

CCOC(=O)c1ccc(-c2ccc3c(c2)[C@H](Nc2ccc4sccc4c2)C[C@H](C)N3C(C)=O)cc1
Activity (Schistosoma mansoni [4]): inactive

CCOC(=O)c1ccc(-c2ccc3c(c2)[C@H](Nc2ccc4ccoc4c2)C[C@H](C)N3C(C)=O)cc1
Kd [7]: 1.18 µM
Activity (Schistosoma mansoni [4]): inactive

CC(=O)N1c2ccc(-c3ccc(C(=O)O)cc3)cc2[C@H](Nc2ccc3ncsc3c2)C[C@@H]1C
EC50 (Schistosoma mansoni [8]): 2.85 µM
pKd [7]: 5.9
Activity (Schistosoma mansoni [4]): inactive
EC50 (Schistosoma mansoni [9]): 2.14 µM

CCOC(=O)c1ccc(-c2ccc3c(c2)[C@H](Nc2ccc4[nH]ccc4c2)C[C@H](C)N3C(C)=O)cc1
Kd [7]: 0.651 µM
Activity (Schistosoma mansoni [4]): inactive

CC(=O)N1c2ccc(-c3ccc(C(=O)O)cc3)cc2[C@H](Nc2ccc3ncccc3c2)C[C@@H]1C
EC50 (Schistosoma mansoni [8]): 3.3 µM
pKd [7]: 6.4
Activity (Schistosoma mansoni [4]): inactive
EC50 (Schistosoma mansoni [9]): 1.11 µM

CC(=O)N1c2ccc(-c3ccc(C(=O)O)cc3)cc2[C@H](Nc2ccc(Cl)cc2)C[C@@H]1C
Activity (Schistosoma mansoni [10]): Active
Activity (Schistosoma mansoni [11]): Active
pKd [7]: 5.7
Activity (Schistosoma mansoni [4]): inactive

CC(=O)N1c2ccc(-c3ccc(C(=O)O)cc3)cc2[C@H](Nc2ccc3sccc3c2)C[C@@H]1C
pKd [7]: 6.3
Activity (Schistosoma mansoni [4]): inactive

Cc1sc2c(c1C)C(c1ccc(Cl)cc1)=N[C@@H](CC(=O)OC(C)(C)C)c1nnc(C)n1-2
Activity (Schistosoma mansoni [10]): inactive
Kd [12]: 0.445 µM
pKd [12]: 6.4
inhibition (Schistosoma mansoni [2]): Active
Activity (Schistosoma mansoni [11]): Active
Activity (Schistosoma mansoni [4]): inactive
Activity (Schistosoma mansoni [13]): Active
Activity (Schistosoma mansoni [5]): inactive

CCOC(=O)c1ccc(-c2ccc3c(c2)[C@H](Nc2ccc4ncccc4c2)C[C@H](C)N3C(C)=O)cc1
inhibition (Schistosoma mansoni [14]): Dose-Dependent Effect
Drug metabolism [15]: Metabolite_Detected
Kd [7]: 0.364 µM
Activity (Schistosoma mansoni [4]): inactive
Drug metabolism [16]: Metabolite_Detected
Drug uptake [17]: Active

CCOC(=O)c1ccc(-c2ccc3c(c2)[C@@H](Nc2ccc4ccsc4c2)C[C@@H](C)N3C(C)=O)cc1
inhibition (Schistosoma mansoni [2]): Active
Activity (Schistosoma mansoni [18]): inactive
Activity (Schistosoma mansoni [3]): inactive
Activity (Schistosoma mansoni [4]): inactive
Activity (Schistosoma mansoni [6]): inactive

COc1cc2c3c(cnc2cc1-c1c(C)noc1C)NC(=O)C3[C@H](C)c1ccccn1 (some centres undefined)
pKd [7]: 5.2

Cc1noc(C)c1-c1cc(O)cc(C(O)c2ccccc2)c1 (centres undefined)
Activity (Schistosoma mansoni [10]): inactive
Activity (Schistosoma mansoni [11]): Active
Activity (Schistosoma mansoni [4]): inactive
Activity (Schistosoma mansoni [13]): Active
Activity (Schistosoma mansoni [5]): inactive

Cc1noc(C)c1-c1cc(O)cc(C(O)c2ccc(F)cc2)c1 (centres undefined)
inhibition (Schistosoma mansoni [2]): inactive
Activity (Schistosoma mansoni [4]): inactive
Activity (Schistosoma mansoni [5]): inactive

CC(=O)N1c2ccc(-c3ccc(C(=O)O)cc3)cc2[C@H](Nc2ccc3[nH]ccc3c2)C[C@@H]1C
EC50 (Schistosoma mansoni [8]): 1.81 µM
pKd [7]: 6.2
Activity (Schistosoma mansoni [4]): inactive
EC50 (Schistosoma mansoni [9]): 2.97 µM

CC(=O)N1c2ccc(-c3ccc(C(=O)O)cc3)cc2[C@H](Nc2ccc3ccoc3c2)C[C@@H]1C
EC50 (Schistosoma mansoni [8]): 3.92 µM
pKd [7]: 5.9
Activity (Schistosoma mansoni [4]): inactive
EC50 (Schistosoma mansoni [9]): 2.43 µM

CCOC(=O)c1ccc(-c2ccc3c(c2)[C@H](Nc2ccc4ccsc4c2)C[C@H](C)N3C(C)=O)cc1
Activity (Schistosoma mansoni [19]): Active
Activity (Schistosoma mansoni [20]): Active
inhibition (Schistosoma mansoni [14]): Dose-Dependent Effect
Activity (Schistosoma mansoni [18]): Active
Activity (Schistosoma mansoni [4]): inactive

CC[C@@H]1C(=O)N(C)c2cnc(Nc3ccc(C(=O)NC4CCN(C)CC4)cc3OC)nc2N1C1CCCC1
Activity (Schistosoma mansoni [10]): Active
Activity (Schistosoma mansoni [11]): Active

CC(=O)N1c2ccc(-c3ccc(C(=O)O)cc3)cc2[C@@H](Nc2ccc3ccsc3c2)C[C@H]1C
Activity (Schistosoma mansoni [3]): inactive
Activity (Schistosoma mansoni [4]): inactive
Activity (Schistosoma mansoni [5]): inactive
Activity (Schistosoma mansoni [6]): inactive
